Source: ChEMBL document CHEMBL1149292, “A rational utilization of high-throughput screening affords selective, orally bioavailable 1-benzyl-3-carboxyazetidine sphingosine-1-phosphate-1 receptor agonists” (J Med Chem, 2004)
Calls of active or inactive are those of the source. The calls are words filed in the database; no cut-off is given here.

Tests used:
[1] = target: T1, Sphingosine 1-phosphate receptor 1 (Homo sapiens, UniProt P21453); experiment: Displacement of [33P]sphingosine 1 phosphate from human S1P1 receptor expressed in CHO cells; assay type: cell-based
T1 sequence (P21453 whole entry): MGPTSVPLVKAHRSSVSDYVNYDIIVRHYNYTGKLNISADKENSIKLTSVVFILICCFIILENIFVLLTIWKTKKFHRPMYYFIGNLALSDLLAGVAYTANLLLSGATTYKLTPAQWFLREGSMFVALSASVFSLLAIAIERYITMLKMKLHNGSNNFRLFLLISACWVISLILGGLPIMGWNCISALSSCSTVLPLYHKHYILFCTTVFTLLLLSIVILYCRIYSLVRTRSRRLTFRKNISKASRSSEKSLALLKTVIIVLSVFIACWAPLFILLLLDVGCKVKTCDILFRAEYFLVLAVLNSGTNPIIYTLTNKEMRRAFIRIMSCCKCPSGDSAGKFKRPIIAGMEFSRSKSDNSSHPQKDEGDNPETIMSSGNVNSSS

[2] = target: T2, Sphingosine 1-phosphate receptor 3 (Homo sapiens, UniProt Q99500); experiment: Displacement of [33P]sphingosine 1 phosphate from human S1P3 receptor expressed in CHO cells; assay type: cell-based
T2 sequence (Q99500 whole entry): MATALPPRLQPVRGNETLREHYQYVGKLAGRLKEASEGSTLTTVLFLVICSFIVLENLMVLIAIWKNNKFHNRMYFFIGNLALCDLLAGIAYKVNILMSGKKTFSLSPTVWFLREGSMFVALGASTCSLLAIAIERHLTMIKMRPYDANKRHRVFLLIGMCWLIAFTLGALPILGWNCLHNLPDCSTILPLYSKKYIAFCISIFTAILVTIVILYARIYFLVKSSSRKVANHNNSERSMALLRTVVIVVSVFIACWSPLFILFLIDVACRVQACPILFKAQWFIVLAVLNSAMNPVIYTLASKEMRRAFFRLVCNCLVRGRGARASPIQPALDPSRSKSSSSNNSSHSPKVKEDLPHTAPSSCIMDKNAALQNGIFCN

[3] = target: T3, Sphingosine 1-phosphate receptor 4 (Homo sapiens, UniProt O95977); experiment: Displacement of [33P]sphingosine 1 phosphate from human S1P4 receptor expressed in CHO cells; assay type: cell-based
T3 sequence (O95977 whole entry): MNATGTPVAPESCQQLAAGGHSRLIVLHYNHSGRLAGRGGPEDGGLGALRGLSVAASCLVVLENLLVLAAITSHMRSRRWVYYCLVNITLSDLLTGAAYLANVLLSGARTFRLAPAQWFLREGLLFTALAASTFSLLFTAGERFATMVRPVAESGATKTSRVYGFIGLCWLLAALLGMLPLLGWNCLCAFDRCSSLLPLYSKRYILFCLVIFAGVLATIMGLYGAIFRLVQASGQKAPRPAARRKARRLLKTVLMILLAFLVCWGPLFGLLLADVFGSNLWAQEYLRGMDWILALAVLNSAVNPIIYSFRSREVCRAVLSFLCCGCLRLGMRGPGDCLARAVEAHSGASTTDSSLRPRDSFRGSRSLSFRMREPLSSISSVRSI
In short: (§1)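 Competition binding with [33P]-labeled S1P on membranes of CHO cells stably expressing each human S1P receptor. Values are the mean of n = 3 determinations.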

[4] = target: Sphingosine 1-phosphate receptor 2 (Homo sapiens, UniProt O95136); experiment: Displacement of [33P]sphingosine 1 phosphate from human S1P2 receptor expressed in CHO cells; assay type: cell-based
Sequence of Sphingosine 1-phosphate receptor 2 (O95136 whole entry): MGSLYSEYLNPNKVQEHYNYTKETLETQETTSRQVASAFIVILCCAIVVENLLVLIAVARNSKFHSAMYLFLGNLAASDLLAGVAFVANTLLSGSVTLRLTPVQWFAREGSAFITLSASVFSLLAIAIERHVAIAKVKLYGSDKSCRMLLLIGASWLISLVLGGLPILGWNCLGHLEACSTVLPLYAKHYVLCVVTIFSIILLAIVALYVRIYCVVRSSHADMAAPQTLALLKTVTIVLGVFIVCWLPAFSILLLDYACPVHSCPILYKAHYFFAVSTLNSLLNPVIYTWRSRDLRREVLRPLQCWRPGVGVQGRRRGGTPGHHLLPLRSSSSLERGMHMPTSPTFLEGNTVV

[5] = target: Sphingosine 1-phosphate receptor 5 (Homo sapiens, UniProt Q9H228); experiment: Displacement of [33P]sphingosine 1 phosphate from human S1P5 receptor expressed in CHO cells; assay type: cell-based; in short: as §1
Sequence of Sphingosine 1-phosphate receptor 5 (Q9H228 whole entry): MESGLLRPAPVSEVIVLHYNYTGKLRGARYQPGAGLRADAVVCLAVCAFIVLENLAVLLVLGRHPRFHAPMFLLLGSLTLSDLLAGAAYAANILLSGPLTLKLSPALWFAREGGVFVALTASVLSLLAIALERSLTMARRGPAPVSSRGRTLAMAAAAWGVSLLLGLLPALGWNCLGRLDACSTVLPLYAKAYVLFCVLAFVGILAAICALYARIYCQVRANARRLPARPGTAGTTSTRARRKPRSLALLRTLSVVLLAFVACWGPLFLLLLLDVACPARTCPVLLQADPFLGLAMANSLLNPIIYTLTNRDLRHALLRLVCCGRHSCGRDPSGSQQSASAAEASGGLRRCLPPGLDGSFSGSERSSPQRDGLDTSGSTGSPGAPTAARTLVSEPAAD

[6] = target: T1, Sphingosine 1-phosphate receptor 1; experiment: Activity at human S1P1 receptor expressed in CHO cells by [35S]GTPgammaS binding assay; assay type: functional, cell-based
In short: (§2)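 Agonism measured as ligand-induced [35S]-GTPγS binding to membranes of CHO cells stably expressing the human S1P receptor.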

[7] = Oral bioavailability in rat; assay type: ADME, organism-based; conditions: in vivo
[8] = Half life in rat; assay type: ADME, organism-based; conditions: in vivo
[9] = tested on: Mus musculus; experiment: Decrease in peripheral blood lymphocytes in po dosed mouse after 3 hrs; assay type: functional
In short: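 Compound given orally to mice. Peripheral blood lymphocyte counts taken 3 h after dosing, expressed as average percent decrease in n = 3 animals versus controls (n = 3). ED50 from dose-titration.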

[10] = Half life in rat at 2 mg/kg, po and 1 mg/kg, iv; assay type: ADME, organism-based; conditions: in vivo
In short: (§3)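 Rat PK at 2.0 mpk po and 1.0 mpk iv. Plasma compound levels measured.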

[11] = Bioavailability in rat at 2 mg/kg, po and 1 mg/kg, iv; assay type: ADME, organism-based; conditions: in vivo; in short: as §3
[12] = Plasma clearance in rat at 2 mg/kg, po and 1 mg/kg, iv; assay type: ADME, organism-based; in short: as §3
[13] = Volume of distribution at steady state in rat at 2 mg/kg, po and 1 mg/kg, iv; assay type: ADME, organism-based; conditions: in vivo, read-out: Vdss
[14] = Cmax in rat at 2 mg/kg, po and 1 mg/kg, iv; assay type: ADME, organism-based; conditions: in vivo; in short: as §3
[15] = tested on: Canis familiaris; experiment: Plasma clearance in Beagle dog at 1 mg/kg, po and 0.5 mg/kg, iv; assay type: ADME, organism-based, Canis lupus familiaris; conditions: in vivo
In short: (§4)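 Single-dose PK at 1.0 mpk po and 0.5 mpk iv. Plasma compound levels measured.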

[16] = Volume of distribution at steady state in Beagle dog at 1 mg/kg, po and 0.5 mg/kg, iv; assay type: ADME, organism-based, Canis lupus familiaris; conditions: in vivo, read-out: Vdss
[17] = tested on: Canis familiaris; experiment: Cmax in Beagle dog at 1 mg/kg, po and 0.5 mg/kg, iv; assay type: ADME, organism-based, Canis lupus familiaris; conditions: in vivo; in short: as §4
[18] = Bioavailability in Beagle dog at 1 mg/kg, po and 0.5 mg/kg, iv; assay type: ADME, organism-based, Canis lupus familiaris; conditions: in vivo; in short: as §4
[19] = Plasma clearance in rhesus monkey at 1 mg/kg, po and 0.5 mg/kg, iv; assay type: ADME, organism-based, Macaca mulatta; in short: as §4
[20] = Volume of distribution at steady state in rhesus monkey at 1 mg/kg, po and 0.5 mg/kg, iv; assay type: ADME, organism-based, Macaca mulatta; conditions: in vivo, read-out: Vdss
[21] = Cmax in rhesus monkey at 1 mg/kg, po and 0.5 mg/kg, iv; assay type: ADME, organism-based, Macaca mulatta; conditions: in vivo; in short: as §4
[22] = Bioavailability in rhesus monkey at 1 mg/kg, po and 0.5 mg/kg, iv; assay type: ADME, organism-based, Macaca mulatta; conditions: in vivo; in short: as §4
[23] = tested on: Rhesus monkey; experiment: Maximal decrease in peripheral blood lymphocyte in rhesus monkey at 1 mg/kg, po after 24 hrs; assay type: functional, organism-based; set-up: dose 1 mg/kg; conditions: Macaca mulatta
In short: (§5)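 Complete blood counts run alongside plasma concentrations after a single 1.0 mpk oral dose in beagle dog or rhesus monkey. Lymphocyte counts followed over time, with PBL lowering assessed at 24 h postdose.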

[24] = tested on: Canis familiaris; experiment: Maximal decrease in peripheral blood lymphocyte in Beagle dog at 1 mg/kg, po after 24 hrs; assay type: functional, organism-based; set-up: dose 1 mg/kg; conditions: Canis lupus familiaris; in short: as §5
[25] = Half life in Beagle dog at 1 mg/kg, po and 0.5 mg/kg, iv; conditions: in vivo
[26] = Half life in rhesus monkey at 1 mg/kg, po and 0.5 mg/kg, iv; conditions: in vivo
[27] = target: T2, Sphingosine 1-phosphate receptor 3; experiment: Activity at human S1P3 receptor expressed in CHO cells by [35S]GTP-gamma-S binding assay; assay type: functional, cell-based; in short: as §2

| Structure (SMILES) | IC50 [1] | IC50 [2] | IC50 [3] | IC50 [4] [nM] | IC50 [5] | EC50 [6] | ED50 [9] [mg/kg] | other results |
| --- | --- | --- | --- | --- | --- | --- | --- | --- |
| CCCCCCCCCCCCC/C=C/[C@@H](O)[C@@H](N)COP(=O)(O)O | 0.67 nM (antagonist) | 0.26 nM (antagonist) | 34 nM (antagonist) |  |  |  |  |  |
| FC(F)(F)c1sc(-c2nc(-c3ccccc3)no2)cc1-c1ccccc1 | 25 nM (antagonist) | > 10000 nM | > 10000 nM | > 10000 | > 10000 nM |  |  |  |
| COc1cc(CN2CC(C(=O)O)C2)ccc1OCc1cc(-c2ccccc2)c(C(F)(F)F)s1 | 33 nM (antagonist) | > 10000 nM | 2800 nM (antagonist) | > 10000 | 77 nM (antagonist) | 47 nM (agonist) |  |  |
| O=C(O)C1CN(Cc2ccc(OCc3cc(-c4ccccc4)c(C(F)(F)F)s3)c(F)c2)C1 | 2.7 nM (antagonist) | 2100 nM (antagonist) | 2700 nM (antagonist) | > 10000 | 41 nM (antagonist) | 1.3 nM (agonist) |  |  |
| CCCCCCCCCc1ccc(CN2CCC(P(=O)(O)O)C2)cc1 (stereo unspecified) | 6.9 nM (antagonist) | 220 nM (antagonist) | 45 nM (antagonist) | > 10000 | 6.3 nM (antagonist) |  |  |  |
| CCCCCCCCCc1ccc(CN2CC(C(=O)O)C2)cc1 | 18 nM (antagonist) | 4900 nM (antagonist) | 5400 nM (antagonist) | > 10000 | 11 nM (antagonist) |  | 5.2 | bioavailability [7]: > 70%; half-life [8]: 1.4 h |
| O=C(O)C1CN(Cc2ccc(OCc3cc(-c4ccccc4)c(C(F)(F)F)s3)c(C(F)(F)F)c2)C1 | 7.7 nM (antagonist) | > 10000 nM | 340 nM (antagonist) | > 10000 | 21 nM (antagonist) | 5.9 nM (agonist) |  |  |
| Cc1cc(CN2CC(C(=O)O)C2)cc(C)c1OCc1cc(-c2ccccc2)c(C(F)(F)F)s1 | 4 nM (antagonist) | 10000 nM | 120 nM (antagonist) | > 10000 | 12 nM (antagonist) | 1.3 nM (agonist) |  |  |
| CCCCCCCCc1ccc(CCC(N)(CO)CO)cc1 [FINGOLIMOD] |  | > 10000 nM | > 10000 nM | > 10000 | 2100 nM (antagonist) |  | 0.15 |  |
| Cc1cc(CN2CC(C(=O)O)C2)ccc1OCc1cc(-c2ccccc2)c(C(F)(F)F)s1 | 1.8 nM (antagonist) | 7500 nM (antagonist) | 1500 nM (antagonist) | > 10000 | 13 nM (antagonist) | 0.8 nM (agonist) | 0.18 | half-life [10]: 8.9 h; bioavailability [11]: 88%; clearance [12]: 8.2 mL/min/kg; Vd [13]: 5.7 L/kg; Cmax [14]: 500 nM; clearance [15]: 0.5 mL/min/kg; Vd [16]: 0.9 L/kg; Cmax [17]: 3200 nM; bioavailability [18]: 100%; clearance [19]: 1.3 mL/min/kg; Vd [20]: 1.2 L/kg; Cmax [21]: 1800 nM; bioavailability [22]: 96%; Activity [23]: Active; Activity [24]: Active; half-life [25]: 22.3 h; half-life [26]: 12.6 h |
| CCCCCCCCCc1ccc(CN2CCC(C(=O)O)C2)cc1 (stereo unspecified) | 20 nM (antagonist) | 2100 nM (antagonist) | 2500 nM (antagonist) | > 10000 | 29 nM (antagonist) |  | 23 | bioavailability [7]: > 70%; half-life [8]: 0.9 h |
| O=C(O)C1CN(Cc2ccc(OCc3cc(-c4ccccc4)c(C(F)(F)F)s3)c(Br)c2)C1 | 13 nM (antagonist) | > 10000 nM | 2400 nM (antagonist) | > 10000 | 53 nM (antagonist) | 3.3 nM (agonist) |  |  |
| O=C(O)C1CCN(Cc2ccc(OCc3cc(-c4ccccc4)c(C(F)(F)F)s3)cc2)C1 (stereo unspecified) | 4.3 nM (antagonist) | 1000 nM (antagonist) | 790 nM (antagonist) | > 10000 | 120 nM (antagonist) | 2.4 nM (agonist) |  |  |
| FC(F)(F)c1sc(-c2nc(-c3ccc(Cl)cc3Cl)no2)cc1-c1ccccc1 | 78 nM (antagonist) | > 10000 nM | > 10000 nM | > 10000 | > 10000 nM |  |  |  |
| O=C(O)C1CN(Cc2ccc(-c3noc(-c4cc(-c5ccccc5)c(C(F)(F)F)s4)n3)cc2)C1 | 8.3 nM (antagonist) | 1000 nM (antagonist) | 10000 nM | > 10000 | 16 nM (antagonist) | 0.2 nM (agonist) | 0.07 | EC50 [27]: 17 nM (agonist); half-life [10]: 10.5 h; bioavailability [11]: 64%; clearance [12]: 2.2 mL/min/kg; Vd [13]: 1.9 L/kg; Cmax [14]: 1300 nM |
| CCCCCCCCOc1c(Br)cc(CNCCCP(=O)(O)O)cc1OC |  |  | 80 nM (antagonist) |  |  |  |  |  |
| CCc1cc(CN2CC(C(=O)O)C2)ccc1OCc1cc(-c2ccccc2)c(C(F)(F)F)s1 | 3.5 nM (antagonist) | 4300 nM (antagonist) | > 10000 nM | > 10000 | 10 nM (antagonist) | 1.4 nM (agonist) |  |  |
| FC(F)(F)c1cccc(-c2noc(-c3cc(-c4ccccc4)c(C(F)(F)F)s3)n2)c1 |  | > 10000 nM | > 10000 nM | > 10000 | 4600 nM (antagonist) |  |  |  |
| O=C(O)C1CN(Cc2ccc(OCc3cc(-c4ccccc4)c(C(F)(F)F)s3)c(Cl)c2)C1 | 3.2 nM (antagonist) | 2000 nM (antagonist) | 1300 nM (antagonist) | > 10000 | 18 nM (antagonist) | 1.4 nM (agonist) | 0.54 | half-life [10]: 7 h; bioavailability [11]: 62%; clearance [12]: 8.2 mL/min/kg; Vd [13]: 3.8 L/kg; Cmax [14]: 500 nM |
| O=C(O)C1CN(Cc2cc(Cl)c(OCc3cc(-c4ccccc4)c(C(F)(F)F)s3)c(Cl)c2)C1 | 7.5 nM (antagonist) | > 10000 nM | 640 nM (antagonist) | > 10000 | 33 nM (antagonist) | 2.7 nM (agonist) |  |  |
